A selection: hits, their analogues and other compounds. The true share with any hit is near 1.7%.
Rtt109 HAT inh: inhibitors of Candida albicans Rtt109/Vps75 histone acetyltransferase; Q5AAJ8; purified Rtt109/Vps75, ThioGlo CoA-SH fluorescence, 4 h; inhibition, % at 34.9 µM; 0.16% of 330,000 active; AID 540336;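 active means inhibition of at least 50% in every replicate; inconclusive means best replicate reaches 50% inhibition but some replicates fall short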
Target sequence (Q5AAJ8 whole entry, looked up): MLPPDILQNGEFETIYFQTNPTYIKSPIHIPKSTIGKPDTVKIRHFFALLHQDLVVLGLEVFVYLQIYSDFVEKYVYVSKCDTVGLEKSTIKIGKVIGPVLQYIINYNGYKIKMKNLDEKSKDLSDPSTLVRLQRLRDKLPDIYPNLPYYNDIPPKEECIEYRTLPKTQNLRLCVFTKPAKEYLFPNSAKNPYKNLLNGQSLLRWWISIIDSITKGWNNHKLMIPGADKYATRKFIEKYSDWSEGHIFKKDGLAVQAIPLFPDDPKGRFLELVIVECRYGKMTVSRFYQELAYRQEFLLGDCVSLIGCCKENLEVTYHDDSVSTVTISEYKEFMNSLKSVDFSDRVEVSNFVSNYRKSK
FN deposit inh: fibronectin deposition inhibition | AH1F fibroblasts, Alexa488-fibronectin deposition fluorescence, overnight | inhibition, % at 12.6 µM | 0.086% of 350,000 active;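 active means mean inhibition across replicates of 30% or more, regardless of how many single replicates reach that level; inconclusive means mean under 30% yet at least half of replicates reach 30%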;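 further: positive control wells lacked labelled fibronectin entirely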
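test system = AH1F fibroblasts assembling fluorescent fibronectin matrix | quantity = 10000 AH1F cells per well | buffer or medium = DMEM plus 2% serum, read in PBS | doses = single dose, pinned | incubation = 1 h cell attachment, overnight exposure to compound and label | detection = fluorescence at 485 nm excitation, 525 nm emission | read-out basis = inhibition from reduced deposited-fibronectin fluorescence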
PglD DTNB: inhibitors of Campylobacter jejuni PglD acetyltransferase. inhibition, % at 12.5 µM. 0.098% of 360,000 active. AID 602405. purified PglD enzyme, DTNB colorimetric CoA detection; in the data active means inhibition above about 16%, passing the limit was not always enough; inconclusive means no clear call, values can overlap the other calls
CSC inhib: blocks cancer stem cells | cancer stem cell-like cells viability, luminescence | inhibition, % at 7.5 µM | 1.1% of 300,000 active | AID 2717; in the data active means inhibition above about 75%; inconclusive means no clear call, values can overlap the other calls; tested in HMLE shEcad cells
PfHsp90 yeast 2: growth inhibition of yeast expressing Plasmodium Hsp90; S. cerevisiae expressing PfHsp90, BacTiter-Glo ATP, 48 h; yeast lacking PDR1 and PDR3 efflux regulators; inhibition, % at 9.4 µM; 0.32% of 310,000 active; AID 504621;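 active means every replicate shows inhibition above about 80%, whatever the replicate mean, limit read from the data; inconclusive means mean inhibition reaches the set limit but some replicate falls short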;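 further: 0% = DMSO neutral controls and 100% = 20 µM radicicol positive controls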
SKKanGAS inh: inhibitors of SKKanGAS S. pyogenes growth in kanamycin (SK-promoter or general growth effect). BacTiter-Glo, 6 h. inhibition, % at 7.5 µM. 1.3% of 300,000 active;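 active means mean replicate score, as percent of positive control median, at least 50; inconclusive means mean below 50 but one replicate at or above 50; inactive means mean and every replicate below 50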;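 further: strain carries kanamycin resistance gene driven by streptokinase promoter and grows in 40 µg/ml kanamycin; loss of luminescence reflects streptokinase promoter inhibition or plain growth inhibition; 0% = median of DMSO wells and 100% = positive control at its reference dose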
An asterisk follows results filed as active; ? = inconclusive; nt = no result shown.

SMILES	Rtt109 HAT inh	FN deposit inh	PglD DTNB	CSC inhib	PfHsp90 yeast 2	SKKanGAS inh
CO[C@@H]1CN(C)C(=O)c2cc(NC(=O)c3ccc(-c4ccccc4)cc3)ccc2OC[C@@H](C)NC[C@@H]1C	nt	16.2	-1.0	nt	nt	nt
CC1(C(=O)c2ccccc2)C2c3c(ccc4ccccc34)OC(=O)C21C(=O)N1CCOCC1 (stereo not drawn)	0.4	nt	nt	-11.9	105.2*	2.5
CCOC(=O)c1sc(Nc2nc3c(F)cccc3s2)cc1C	-1.1	0.7	4.2	-8.0	-8.2	-1.9
CC(=O)Nc1cccc(C(=O)/C=C/c2ccc(/C=C/C(=O)c3cccc(NC(C)=O)c3)cc2)c1	nt	-16.0	nt	77.1*	nt	6.8
CC(C)c1ccc2c(c1)C(N1CCNCC1)Cc1ccc(F)cc1S2 (stereo not drawn)	nt	9.5	nt	102.5*	nt	37.8
c1ccc(-c2sc3ccccc3c2-c2ccc(OCCN3CCCCC3)cc2)cc1	-6.7	0.3	0.5	71.4	18.5	nt
Cc1ccc(S(=O)(=O)N(C)C[C@@H]2Oc3ccc(NC(=O)CCN4CCOCC4)cc3C(=O)N([C@@H](C)CO)C[C@@H]2C)cc1	nt	nt	-4.2	nt	nt	nt
CCC1CCCCN1S(=O)(=O)c1ccc(C(=O)Nc2nnc(C3CC3)o2)cc1 (stereo not drawn)	-0.9	-3.2	1.1	26.2	-10.8	59.7*
Cc1nnc(SCC2=C(C(=O)O)N3C(=O)C(NC(=O)c4cc(F)c(F)cc4Cl)C3SC2)s1 (stereo not drawn)	-4.1	0.6	-4.9	-2.7	16.2	109.1*
O=C1C=C(Nc2cccc3cccnc23)c2ccccc2C1=O	0.4	-0.6	4.7	58.0	-7.4	63.2*
N#CCc1nc2n(n1)Cc1ccccc1-2	72.7*	nt	3.1	-10.7	-7.4	8.3
COc1cc(NS(C)(=O)=O)ccc1Nc1c2ccccc2nc2ccccc12	3.4	3.4	-4.1	102.0*	-25.9	nt
CO[C@H]1CN(C)C(=O)c2ccc(NC(=O)C3CC3)cc2OC[C@@H](C)N(CC2CCOCC2)C[C@H]1C	nt	-9.4	0.3	nt	nt	nt
CCn1c(CCn2c3ccccc3c3ccccc32)n[nH]c1=S	50.3*	9.9	7.1	9.3	-5.2	-2.8
CCCCCc1cc(=O)oc2c(C(CCN3CCCC(C)C3)c3ccc4c(c3)OCO4)c(OC)cc(OC)c12 (stereo not drawn)	5.2	0.2	-3.2	108.0*	10.6	7.6
CO[C@H]1CN(C)C(=O)c2ccc(NC(=O)NC(C)C)cc2OC[C@H](C)N(C(=O)CN(C)C)C[C@@H]1C	nt	-11.7	-1.0	nt	nt	nt
CSc1nnc(NC(=O)c2nc(S(=O)(=O)Cc3cccc(C)c3)ncc2Cl)s1	?	1.0	3.6	109.7*	10.1	11.5
O=C(N[C@@H]1C/C=C\C[C@@H](CC(=O)N(CCO)Cc2ccccc2)C(=O)NCCOC1=O)OCC1c2ccccc2-c2ccccc21	7.9	nt	0.8	nt	-23.1	nt
CC(=O)OCC1=C(C(=O)O)N2C(=O)C(NC(=O)CC(C)c3ccccc3)C2SC1 (stereo not drawn)	0.0	7.5	-6.9	nt	17.5	nt
COc1cc2c(cc1NC(=O)CN(C)Cc1ccc(OC)c(OC)c1)oc1ccccc12	18.8	nt	0.3	nt	-0.9	13.7
O=C(C[C@H]1C=C[C@H](NC(=O)CC2CC2)[C@@H](CO)O1)NCc1ccc(-c2ccccc2)cc1	nt	2.5	-0.3	nt	nt	nt
Cc1cccc(C2(c3cccc(C)c3)CC2C(=O)Nc2ccc([N+](=O)[O-])cc2O)c1 (stereo not drawn)	9.4	23.2	nt	nt	-2.7	72.4*
CCOc1cccc(/C=N/NC(=O)c2cc(C3CC3)[nH]n2)c1O	-13.0	12.8	0.7	127.6*	-11.5	0.0
C[C@@H]1CN([C@H](C)CO)C(=O)Cc2cc(NS(=O)(=O)c3ccc(F)cc3)ccc2O[C@H]1CN(C)C(=O)Nc1cccc2ccccc12	nt	-5.5	-3.7	nt	nt	nt
CO[C@@H]1CN(C)C(=O)c2cc(NC(C)=O)ccc2OC[C@H](C)N(C(=O)C2CCOCC2)C[C@@H]1C	nt	-1.2	1.2	nt	nt	nt
Cc1ccc(C(C)C)c(OCc2nn(CC(=O)c3ccc(OC(F)F)cc3)c3[n+]2CCCCC3)c1	?	nt	2.3	94.5*	9.3	70.7*
COc1cccc(NC(=O)N2CC3(C2)[C@@H](c2ccccc2)[C@@H](CO)N3C(=O)C2CCC2)c1	nt	-2.4	nt	nt	nt	nt
CC(C)(C)NC(=O)Cn1nnc(-c2ccc(OCc3c(F)cccc3Cl)cc2)n1	-0.1	-8.1	0.9	77.9*	-6.8	12.9
N/N=C/C(=N\Nc1ccc(Cl)cc1)C(=O)c1ccncc1	-4.6	16.1	4.2	75.7*	-13.8	17.5
CC(C)NC(=O)Nc1ccc2c(c1)C(=O)N([C@H](C)CO)C[C@H](C)[C@@H](CN(C)Cc1ccc(C(=O)O)cc1)O2	nt	nt	-6.2	nt	nt	nt
